# HNF4A DNA FP: change in binding of human HNF4 alpha to DNA; 0.3% of 360,000 active; P41235; activity change, % at 10 µM; HNF4a-FITC DNA binding, fluorescence polarization, 1 h; AID 1224865; in the data active = activity change above about 30%, passing the limit was not always enough
# Rpn11 block: Rpn11 (human) deubiquitinase inhibition | human 26S proteasome, Ub4-pepOG fluorescence polarization; 20S core pre-blocked with epoxomicin | inhibition, % at 20 µM | O00487 | 0.59% of 360,000 active | AID 588493;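 active = inhibition at 20 µM, scaled to each plate's controls, above about 33%, limit read from the data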
# Target sequence (O00487 whole entry, looked up): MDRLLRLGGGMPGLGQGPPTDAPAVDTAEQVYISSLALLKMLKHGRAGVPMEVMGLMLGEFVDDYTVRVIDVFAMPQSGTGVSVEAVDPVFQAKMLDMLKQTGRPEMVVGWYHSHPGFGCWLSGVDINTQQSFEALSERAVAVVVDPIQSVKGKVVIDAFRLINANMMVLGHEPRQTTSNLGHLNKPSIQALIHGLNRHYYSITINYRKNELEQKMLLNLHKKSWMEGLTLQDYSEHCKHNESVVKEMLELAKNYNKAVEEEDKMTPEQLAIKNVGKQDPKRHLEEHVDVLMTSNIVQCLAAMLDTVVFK
# ATG4B inhibitor: ATG4B (human) cysteine protease inhibition; ATG4B cleavage of LC3-PLA2, NBD-HPC fluorescence, 1 h; 0.51% of 340,000 active; AID 504462; inhibition, % at 8.33 µM; in the data active = inhibition above about 40%
# Target sequence (Q9Y4P1 whole entry, looked up): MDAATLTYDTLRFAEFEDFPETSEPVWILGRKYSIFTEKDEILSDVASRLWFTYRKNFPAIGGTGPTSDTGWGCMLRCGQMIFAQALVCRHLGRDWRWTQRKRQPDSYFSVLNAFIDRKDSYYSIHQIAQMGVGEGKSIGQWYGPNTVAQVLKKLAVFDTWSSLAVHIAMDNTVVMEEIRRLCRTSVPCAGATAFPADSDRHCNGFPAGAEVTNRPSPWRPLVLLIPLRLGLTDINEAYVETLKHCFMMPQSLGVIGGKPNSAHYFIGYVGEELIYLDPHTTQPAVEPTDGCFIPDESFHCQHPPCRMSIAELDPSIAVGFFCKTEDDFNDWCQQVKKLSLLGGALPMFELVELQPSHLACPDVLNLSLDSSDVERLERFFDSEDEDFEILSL
# CSN inh: CSN deneddylation inhibition; Purified CSN, SCF-Nedd8-OG deneddylation, fluorescence polarization; inhibition, % at 12.5 µM; 0.38% of 360,000 active; AID 651999;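 active = pattern-corrected inhibition above about 35%, with an unprinted fluorescence ratio check between 0.5 and 1.5, limit read from the data, passing the limit was not always enough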;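 also: 0% = enzyme with substrate and 100% = substrate without enzyme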
#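 Assay system: Purified human Csn5 enzyme expressed in HEK293T cells | Amount: Enzyme 0.24 nM | Measured by: Fluorescence polarization readout | Medium: Tris/NaCl/DTT buffer, pH 7.5 | Compound dosing: One concentration, 12.5 µM, 0.25% DMSO | Times: 90 min incubation of compound, enzyme and substrate at room temperature | Control set: no-enzyme wells high, enzyme-with-substrate wells low | Read-out: % inhibition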
# TPT1 inh: C. albicans TPT1 enzyme inhibition. recombinant caTPT1, FP RNA substrate dephosphorylation. inhibition, % at 5 µM. 0.81% of 300,000 active. AID 1962;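 active = inhibition above the mean of all tested compounds plus 3 SD, set per screening campaign, cut at about 24% in these data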;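 also: plate controls were DMSO alone for no effect and ferristatin control at 100 nM for full effect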
# SENP1 FRET inh: SENP1 (human) catalytic domain inhibition. Q9P0U3. inhibition, % at 10 µM. recombinant SENP1 catalytic domain, CyPet-SUMO1-YPet FRET cleavage. 0.21% of 360,000 active;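 active = inhibition at least 30% at 10 µM, raw YFP signal under a set limit, fluorescence ratio 0.5 to 1.5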;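 also: 0% = enzyme with DMSO and 100% = no enzyme wells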
#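 Compound: 10 µM single point, 0.5% DMSO; Test system: hSENP1 catalytic domain, recombinant; Timing: 50 min reaction at room temperature; Technique: FRET, CFP and YFP emission; Control set: no-enzyme wells low, DMSO-plus-enzyme wells high control.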
# caTPT1 confirm: confirmation of Candida albicans TPT1 inhibitors; shares compounds with TPT1 inh; recombinant caTPT1, fluorescence polarization, RNase T1 coupled; inhibition, % at 5 µM; 74% of 2,400 active; AID 2149;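 active = inhibition above the primary screen limit, the mean inhibition of all tested compounds plus 3 SD, cut at about 25% in these data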
# RNase T1 counter: counter-screen for TPT1 inhibitors: inhibitors of Aspergillus oryzae RNase T1; inhibition, % at 5 µM; RNase T1 cleavage, fluorescence polarization, 1536-well; 83% of 2,400 active; shares compounds with TPT1 inh;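 active = inhibition above the solvent-only control well mean plus 3 SD, limit set per screening run, cut at about 23% in these data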;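 also: plate controls were DMSO wells with enzyme for no effect and wells without RNase T1 for full effect; inhibitors block cleavage so intact labeled substrate keeps polarization high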
# Numbers without * were called inactive; . = no result given. In the library only some 2% were active in any assay of this set; here they are far more common.
SMILES,HNF4A DNA FP,Rpn11 block,ATG4B inhibitor,CSN inh,TPT1 inh,SENP1 FRET inh,caTPT1 confirm,RNase T1 counter
COc1ccc(-c2nc(SCC(=O)Nc3nccs3)c(-c3ccc(Cl)cc3)[nH]2)cc1,-1.2,4.5,11.2,-7.1,2.7,-2.0,.,.
CCOC(=O)[C@]12CCC=C1N(Cc1ccc(Cl)cc1Cl)C(=O)[C@H](CC(=O)NCCCN1CCCC1=O)C2,-4.6,.,.,-2.0,.,1.3,.,.
COc1ccc(CCNC(=O)CSc2nnc(C(C)N(C)C)n2Cc2ccccc2)cc1OC (stereo not given),2.0,1.0,-3.7,-4.4,99.7*,1.0,-1.2,3.3
Nc1c(C(=O)Nc2ccc(F)cc2)sc2nc(-c3ccco3)ccc12,14.4,22.8,2.9,19.6,28.0*,-22.0,24.6*,33.5*
CCN(CC)c1ccc2cc(C(=O)Nc3ccccn3)c(=O)oc2c1,31.8,-26.5,-14.1,-13.2,134.6*,-18.8,109.2*,111.6*
CC(Sc1nc2ccccc2c(=O)n1C)C(=O)Nc1ccc2c(c1)OCCO2 (stereo not given),4.3,-3.2,1.4,-1.0,.,2.7,.,.
CC(C)NC(=O)/C(C#N)=C\c1ccc(N(C)C)o1,188.4,.,13.5,116.7,153.3*,-48.3,177.4*,169.6*
Cc1ccc2cc(C#N)c(SCC(=O)NCC3CCCO3)nc2c1 (stereo not given),2.3,-6.6,4.9,1.7,0.3,-14.2,.,.
CCOc1ccc(S(=O)(=O)NCCC(=O)N2CC=C(c3ccccc3)CC2)cc1,1.3,-6.6,-2.1,-1.8,.,-3.4,.,.
Cc1[nH]c2ccccc2c1/C=C(\C#N)C(=O)NCc1ccccc1,11.8,13.8,-1.4,6.4,30.7*,-53.4,41.3*,48.6*
CN1CCN(S(=O)(=O)c2ccc(Sc3nnc(-c4cccs4)n3-c3ccccc3)nc2)CC1,1.7,-2.1,-15.4,-1.3,33.7*,1.3,2.8,4.8
O=C(NNS(=O)(=O)c1ccccc1)c1ccc(S(=O)(=O)N2CCCCC2)cc1,-0.5,-6.4,2.2,-4.7,40.2*,1.8,1.4,1.9
c1ccc(N2[C@@H]3c4ccccc4C[C@H]2c2ccccc23)cc1,0.1,.,.,1.9,.,1.7,.,.
CCCOc1ccc(/C=C2\SC(=S)N(CC3CCCO3)C2=O)cc1 (stereo not given),-1.3,3.7,2.0,-7.2,3.4,-7.7,.,.
Oc1[nH]c(=S)sc1/C=C1\C(c2ccccc2)=Nc2ccccc21,95.3*,.,99.4*,24.1,138.4*,-22.2,129.9*,136.0*
O=[N+]([O-])c1cccc(COc2ccccc2CO)c1,2.0,.,.,-7.3,.,-0.5,.,.
COCCCNC(=O)CC1C[C@H](C(=O)N2CCCCC2)[C@@]2(CCc3ccccc3)c3[nH]c4ccc(OC)cc4c3CCN2C1=O (stereo not given in full),-1.9,-6.7,.,-0.9,.,-0.5,.,.
Nc1c(N)c2ccccc2oc1=O,-0.2,-1.3,-1.5,1.4,-1.3,-12.4,.,.
CCc1ccc([C@H]2C(C(=O)O)=C[C@@H](CC3CCCC3)N2S(=O)(=O)c2ccc(C)cc2)cc1,-1.3,12.7,10.5,-0.1,.,-0.2,.,.
CC1CCCc2sc3ncn(N)c(=N)c3c21 (stereo not given),2.0,-1.7,-3.3,4.4,60.7*,-1.4,15.7,22.2*
CS(=O)(=O)/C(C#N)=C\c1cnc(S(=O)(=O)c2ccccc2)s1,.,.,.,.,35.2*,.,6.1,11.6
COc1cccc(CN(CCC(=O)O)Cc2cccc(OC)c2)c1,0.8,-1.1,.,2.1,.,-14.2,.,.
CC(C)OCCCn1c(-c2ccco2)nc2nc3ccccc3nc21,16.4,13.7,5.0,25.5,25.8*,-27.1,13.3,24.1*
CCOC(=O)/C=c1\s/c(=C\c2c(OC)ccc3ccccc23)c(=O)n1CC(=O)NCC1CCCO1 (stereo not given),14.3,.,-6.5,10.1,28.2*,-27.7,41.4*,49.9*
Nc1[nH]c(C(=O)c2ccccc2)c(-c2ccccc2Br)c1C(=O)c1ccccc1,-0.6,.,.,-5.6,.,-5.9,.,.
SMILES,HNF4A DNA FP,Rpn11 block,ATG4B inhibitor,CSN inh,TPT1 inh,SENP1 FRET inh,caTPT1 confirm,RNase T1 counter
Cc1ccc(/C=C/c2nc3ccccc3s2)s1,8.5,13.7,-3.8,4.2,41.8*,-1.7,42.6*,53.8*
OC[C@@H]1CN(Cc2ccncc2)C[C@H](n2cnc3c(NCc4ccco4)ncnc32)O1,-3.3,1.8,.,-1.7,.,1.6,.,.
N#Cc1c(N)n(CCNC(=O)c2cccs2)c2nc3ccccc3nc12,5.4,10.7,-10.8,15.9,62.9*,-33.9,44.7*,59.1*
CCN(CC)c1ccc2cc(NC(=O)CCC(=O)O)c(=O)oc2c1,-49.2,-102.4,-6.5,-16.4,-28.2,-21.7,.,.
CC(=O)c1sc2nc(-c3ccco3)ccc2c1N,-21.9,-4.7,8.3,36.8,0.7,-38.3,.,.
CN(C)c1ccc(/C=C(\NC(=O)c2ccccc2)C(=O)NCCN2CCOCC2)cc1,0.6,18.1,-6.2,5.2,28.5*,5.3,17.4,22.6*
COc1ccc(/C=C2/CC/C(=C\c3ccc(OC)c(OC)c3OC)C2=O)c(OC)c1OC,4.9,30.3,-0.6,-0.3,24.4*,-27.7,36.5*,42.7*
NNC(=O)c1oc2nc(-c3ccco3)cc(-c3ccco3)c2c1N,9.8,13.6,-4.6,-1.0,65.8*,-35.0,47.8*,60.7*
Cc1cc(=O)oc2cc(NC(=O)C(C)Oc3cccc(Cl)c3)ccc12 (stereo not given),1.1,-1.4,-7.9,7.7,0.4,-2.9,.,.
CN(C)c1ccc(/C=C(\NC(=O)c2ccccc2)C(=O)NCc2cccnc2)cc1,2.8,37.3,-2.6,19.5,50.6*,-8.7,68.0*,83.7*
COc1cc(OC)c(OC)cc1/C=N/Nc1nc2ccccc2[nH]1,0.2,8.6,-8.9,-4.7,1.2,-7.5,.,.
CC1C(=O)CC2C3(C)CCC2(C(C)C(=O)O)C(=O)C13 (stereo not given),3.5,1.9,.,3.5,.,2.6,.,.
COCCN=c1scc(-c2ccc3c(c2)NC(=O)CO3)n1/N=C(\C)c1ccc(O)cc1,3.9,23.3,-1.6,13.4,26.5*,-16.2,10.4,17.9
CCCCNC(=O)C1(C)CCN1C(=O)c1ccc2ccccc2n1 (stereo not given),5.6,16.6,.,-2.9,.,1.3,.,.
CC1(C)C(=O)Nc2ccccc2N1C(=O)COC(=O)CNS(=O)(=O)c1ccc(F)c(F)c1F,-0.3,0.1,-3.0,-2.3,.,1.1,.,.
COC(=O)Cc1cn(-c2ncc(C(F)(F)F)cc2Cl)c2ccccc12,0.1,8.9,-0.5,-1.5,-1.4,-2.1,.,.
CCOC(=O)c1c(-c2ccccc2)csc1/N=C/C1C(=O)CCCC1=O,2.8,4.1,9.8,-0.5,113.8*,-73.7,20.7,32.6*
